This note sets out measurements from ChEMBL document CHEMBL1817557, “Synthesis and biological evaluation of orally active hypolipidemic agents” (J Med Chem, 2011).

Data set [1] can be described thus: Aqueous solubility of the compound in 0.1 M boric acid buffer at pH 9.0 after 4 hrs by HPLC method. The data set is classed as physicochemical.
Data set [2] has as its system Mus musculus. Put plainly: Hypolipidemic activity in Swiss albino mouse assessed as decrease in plasma total cholesterol level at 50 mg/kg, po administered daily for 8 days measured on day 9 by spectrophotometry relative to control. The class given is functional. More on the design: scale not given: the % may be the effect or the level left. Put shortly:
(§1)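 Male Swiss albino mice (moderately hypertriglyceridemic model) dosed by oral gavage at 50 mg/kg body weight once daily for 8 days; plasma triglyceride and total cholesterol measured. Percent change calculated relative to vehicle-treated control group; mean ± SE, n = 10 mice per group.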

A short description of data set [3]: Octanol-buffer partition coefficient, log P of the compound at pH 7.4 by HPLC. The data set is classed as physicochemical. In short, it runs like this:
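Partition coefficient determined by HPLC in an octanol–buffer system at pH 7.4, 25 °C.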

In data set [4] the test system is Mus musculus. Put plainly: Hypolipidemic activity in Swiss albino mouse assessed as decrease in plasma triglyceride level at 50 mg/kg, po administered daily for 8 days measured on day 9 by spectrophotometry relative to control. The class given is functional. More on the design: scale not given: the % may be the effect or the level left. Put shortly:
as §1

Data set [5] can be described thus: Aqueous solubility of the compound in 0.1 M citric acid buffer at pH 3.0 after 4 hrs by HPLC method. The data set is classed as physicochemical. The following applies: pH 3, 4 h.
Data set [6] in a line: Aqueous solubility of the compound in 0.2 M hydrochloric acid buffer at pH 1.0 after 4 hrs by HPLC method. The class given is physicochemical.
Data set [7] can be described thus: Aqueous solubility of the compound in 0.2 M phosphate buffer at pH 7.4 after 4 hrs by HPLC method. The data set is classed as physicochemical.
Data set [8] is described as follows: Aqueous solubility of the compound in 0.1 M phosphate buffer at pH 5.2 after 4 hrs by HPLC method. The class given is physicochemical.
Data set [9] concerns Mus musculus. Kind of data set: Hypolipidemic activity in Swiss albino mouse assessed as change in plasma total cholesterol level at 50 mg/kg, po administered daily for 8 days measured on day 9 by spectrophotometry relative to control. The class given is functional. In short, it runs like this: as §1

Converted amounts (≈) assume the structure as drawn.

In general, solubility refers to the dissolved amount per volume that the medium holds. As usually defined, the logD is lipophilicity at a set pH, counting ionised and neutral species. In the case of `Cc1oc(=O)oc1COC(=O)C(C)(C)Oc1ccc(C(=O)c2ccc(Cl)cc2)cc1`, the solubility at 4 h worked out at 4 ng/mL (≈ 9.28 nM) in data set [1]; 230 ng/mL (≈ 534 nM) in data set [6] (0.2 M hydrochloric acid buffer, pH 1); 2 ng/mL (≈ 4.64 nM) in data set [7]; 3 ng/mL (≈ 6.96 nM) in data set [8]. Also, the Activity came out at 11.2% in [2] and 27.2% in [4]. Further, in data set [3], the logD was found to be 4.35. Further, the solubility in data set [5] was found to be 2 ng/mL (≈ 4.64 nM).

As for `CC(C)(Oc1ccc(C(=O)c2ccc(Cl)cc2)cc1)C(=O)OCCN1CCOCC1`, the solubility at 4 h in [1] stood at 4800 ng/mL (≈ 11100 nM); in data set [7], 1920 ng/mL (≈ 4450 nM); in [8], 38000 ng/mL (≈ 88000 nM). The Activity came to 2.4% in [2] and 27.6% in [4]. The pH-dependent lipophilicity (logD) in data set [3] turned out to be 3.5. Also, the solubility was 15 ng/mL (≈ 34.7 nM) in [5] and 5 ng/mL (≈ 11.6 nM) in data set [6] (buffer, pH 1, 4 h).

For the compound `CC(=O)OC(C)OC(=O)C(C)(C)Oc1ccc(C(=O)c2ccc(Cl)cc2)cc1` (centres undefined), the results for the solubility at 4 h in [1], in data set [7] and in [8] were 3 ng/mL (≈ 7.41 nM), 2 ng/mL (≈ 4.94 nM) and 3 ng/mL (≈ 7.41 nM), respectively. In addition, the log distribution coefficient (logD) in data set [3] stood at 4.65. In addition, the Activity in [4] was 33.1%; in data set [9], -3.5%.

With `CC(C)OC(=O)C(C)(C)Oc1ccc(C(=O)c2ccc(Cl)cc2)cc1` [FENOFIBRATE], the Activity amounted to 5.5% in data set [2] and 48.6% in [4]. The logD in data set [3] was 4.78.

Take `CC(C)OC(=O)OC(C)OC(=O)C(C)(C)Oc1ccc(C(=O)c2ccc(Cl)cc2)cc1` (centres undefined): the results for the solubility at 4 h in data set [1], in data set [7] and in [8] were 22 ng/mL (≈ 49 nM), 1 ng/mL (≈ 2.23 nM) and 1 ng/mL (≈ 2.23 nM), respectively. The Activity in data set [2] was 7.7%; in data set [4], 47%. The same compound returned a pH-dependent lipophilicity (logD) in [3] of 5.43.

As to `CC(C)(C)C(=O)OCOC(=O)C(C)(C)Oc1ccc(C(=O)c2ccc(Cl)cc2)cc1`, the solubility at 4 h in data set [1] came out at 1 ng/mL (≈ 2.31 nM); in [7], 2 ng/mL (≈ 4.62 nM); in data set [8], 1 ng/mL (≈ 2.31 nM). The Activity in data set [2] is 9%; in [4], 45%. The same compound returned a logD in [3] of 4.7.

For the compound `CC(C)OC(=O)OCOC(=O)C(C)(C)Oc1ccc(C(=O)c2ccc(Cl)cc2)cc1`, the solubility at 4 h stood at 6 ng/mL (≈ 13.8 nM) in data set [1], 2 ng/mL (≈ 4.6 nM) in data set [7] and 2 ng/mL (≈ 4.6 nM) in data set [8]. In addition, the Activity in data set [2] is listed as 7.2%; in data set [4], 33.1%. For the same compound, the log distribution coefficient (logD) in data set [3] is 4.91. Further, in data set [5], the solubility stood at 2 ng/mL (≈ 4.6 nM).
